An excerpt weighted towards active compounds, which were near 1.8% of everything screened.
GalR3 antagonist: human GalR3 antagonism; O60755; hit rate 0.44% among 360,000; inhibition, % at 3 µM; AID 651719; HEK293 GalR3-CNG cAMP membrane potential fluorescence; galR3 body fused to GalR1 C-terminus;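 active = inhibition above the screen-wide average plus 3 SD, cut at about 13% in these data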;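 note: forskolin and galanin both at EC90 stimulate the cells; cAMP rise reported by CNG channel membrane potential dye signal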
NR2E3 ag-1: NR2E3 (human) agonism; Q9Y5X4; GST-NR2E3/biotin-RetCOR TR-FRET, 1536-well; inhibition of corepressor binding, % at 4.78 µM; hit rate 0.12% among 320,000;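 active = percent inhibition above the cutoff of mean plus 3 SD of all tested compounds, set per screening campaign, cut at about 20% in these data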
Target sequence (Q9Y5X4 whole entry, looked up): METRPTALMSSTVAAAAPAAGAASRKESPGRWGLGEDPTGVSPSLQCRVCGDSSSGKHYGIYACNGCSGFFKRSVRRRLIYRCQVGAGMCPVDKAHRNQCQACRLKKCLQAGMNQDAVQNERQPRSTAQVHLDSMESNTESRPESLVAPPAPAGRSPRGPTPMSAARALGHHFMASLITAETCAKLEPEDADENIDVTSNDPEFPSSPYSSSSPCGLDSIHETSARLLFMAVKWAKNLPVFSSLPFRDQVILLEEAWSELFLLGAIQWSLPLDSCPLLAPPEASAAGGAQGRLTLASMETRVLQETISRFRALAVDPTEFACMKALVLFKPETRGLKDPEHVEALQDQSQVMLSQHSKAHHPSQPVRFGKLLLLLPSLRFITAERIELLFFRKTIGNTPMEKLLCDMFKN
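System: GST-tagged NR2E3 plus biotinylated RetCOR corepressor; Amount: 1.35 nM GST-tagged NR2E3 final; Dosing: single nominal compound dose of 4.8 µM; Schedule: 5 h incubation at 4 °C; Technique: TR-FRET with europium anti-GST and streptavidin-D2, 340 nm excitation; Controls: biotin wells as high control, 0.6% DMSO wells as low control.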
NR2E3 ag-2: agonists of human NR2E3 nuclear receptor; Q9Y5X4; CHO-S Gal4-NCOR/VP16-NR2E3 two-hybrid, luciferase; inhibition of corepressor binding, % at 3.98 µM; hit rate 0.35% among 360,000; AID 602229;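 active = inhibition above the mean of all tested compounds plus 3 SD, cut at about 70% in these data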;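 note: higher means lower luciferase signal from less NR2E3 corepressor binding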
Rev-erbA mod: modulators of human Rev-erb alpha DNA binding | P20393 | Rev-erbα–FITC-DNA binding, fluorescence polarization, 90 min | activity, % at 10 µM | hit rate 0.79% among 370,000 | AID 1259318;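 active = activity above about 14%, limit read from the data; passing the limit was not always enough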
PG9 binder: binds the HIV-1 gp120 antibody PG9; TR-FRET gp120-PG9 antibody binding; inhibition, % at 6.7 µM; hit rate 0.43% among 360,000; AID 624416; in the data active = inhibition above about 8.5%
Rev-erbA confirm: confirmation of modulators of human Rev-erb alpha DNA binding. activation, % at 25 µM. hit rate 61% among 3,000. shares compounds with Rev-erbA mod. Rev-erb alpha FITC-DNA binding, fluorescence polarization, 90 min;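 active = activation at or above a set limit, or at least 3 SD above the negative control mean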
RORg DNA counter: affects RORgamma DNA binding in a Rev-erb alpha counter-screen | AID 1259320 | IC50, µM | hit rate 8% among 910 | shares compounds with Rev-erbA mod | purified RORgamma protein-FITC-DNA binding, fluorescence polarization;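 active = Compounds whose fitted half-maximal concentration for disrupting protein-DNA binding is below 10 micromolar; the record names Rev-erb in its text, so the target is in doubt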
A number is an active result; - = inactive; . = not tested or not shown.

SMILES	GalR3 antagonist	NR2E3 ag-1	NR2E3 ag-2	Rev-erbA mod	PG9 binder	Rev-erbA confirm	others
CC(C)NC(=O)N[C@@H]1C[C@@H]2O[C@H](CO)CC[C@@H]2O[C@@H]1CCc1ccc(-c2ccccc2F)cc1	.	.	.	-	.	.
Cc1ccc(NC(=S)Nc2ccc(S(=O)(=O)N3CCOCC3)cc2)cc1S(=O)(=O)N1CCOCC1	-	-	-	17	-	-
COc1ccc(-n2nc(C(=O)NCC(=O)Nc3ccccn3)c3ccccc3c2=O)cc1Cl	-	.	-	66	-	45	RORg DNA counter=-
Nc1ncc2c(n1)-c1cc(Cl)ccc1SC2	-	-	-	34	-	-
CC(=O)CC[C@H]1CC[C@]2(CCCN(C(=O)c3ccno3)C2)O1	.	.	.	-	.	.
CCN(CC)C(=O)Cn1c(C)c(/C=C/c2cc[n+](C)cc2)c2ccccc21	-	-	-	157.8	-	138.5	RORg DNA counter=-
Cc1nn(-c2ccccc2)c2sc(C(=O)NC3CCCCCC3)cc12	.	.	.	-	.	.
CCCCN(CC)S(=O)(=O)c1ccc(C(=O)N=c2sc3cc(NC(C)=O)ccc3n2C)cc1	-	-	-	-	-	.
O=C(COC(=O)/C=C/c1ccco1)NCc1ccccc1Cl	-	-	-	-	-	.
COc1cc(NC(=O)CCc2nnc3ccc(N4CCN(c5cccc(OC)c5)CC4)nn23)cc(OC)c1	-	-	-	29.0	-	-
Cc1cccc(-c2cccc3c4c([nH]c23)[C@@H]2C[C@H](N(C)C(=O)c3ccccc3C)[C@H]([C@H](C)O)CN2CC4)c1	.	.	.	-	.	.
CC(=O)CSc1nc(N)c(C#N)c(-c2cccs2)c1C#N	-	-	-	-	-	.
CN(CC(=O)Nc1ccc(Cl)c(C(F)(F)F)c1)C(=O)c1cn2ccccc2n1	-	-	-	20	-	-
CC(=O)N1c2ccccc2S(=O)(=O)c2c1ccc1ccccc21	-	.	-	23	-	-
CCCCNc1c(-c2ccc(SC3CCCCC3)c(OC)c2)nc2ccc(Cl)cn12	-	-	-	19.6	-	-
COC(=O)C1CN(Cc2cn(Cc3ccc(Cl)cc3)nn2)CCS(=O)(=O)N1Cc1ccc(Cl)cc1 (stereo unspecified)	.	.	.	-	.	.
O=c1[nH]c(SCc2n[nH]c(=S)n2-c2ccccc2)nc2ccccc12	-	-	-	-	-	.
O=C(NCc1ccc(F)cc1)c1cc(-c2ccccn2)nc2ccc(S(=O)(=O)N3CCOCC3)cc12	-	.	-	18.3	-	19.4
Cc1ccc(OCC(=O)NNC(=O)C2CCN(c3ncccn3)CC2)cc1	-	-	-	-	-	.
Cc1ccc(Cl)cc1NC(=O)Cn1cc(C(F)(F)F)cc(Cl)c1=O	-	-	-	-	-	.
Nc1ccc(CNC(=O)c2cc3cc(Cl)ccc3nc2N)cc1	-	.	.	-	-	.
Cc1ccc(Nc2cc(C)nc(NCc3ccccc3)n2)cc1	-	-	-	-	-	.
CC(=O)c1ccc(NC(=O)c2ccc(S(=O)(=O)N3CCCC3)cc2)cc1	-	-	-	-	-	.
CC(C)NC(=O)N[C@H]1C[C@@H]2O[C@H](CO)CC[C@@H]2O[C@@H]1CCc1ccc(-c2ccccc2F)cc1	.	.	.	-	.	.
CCCc1cc2c(=O)c(-c3nc4ccccc4s3)c(COCC(=O)O)oc2cc1O	-	.	-	30	-	-
SMILES	GalR3 antagonist	NR2E3 ag-1	NR2E3 ag-2	Rev-erbA mod	PG9 binder	Rev-erbA confirm	others
C/C(=N\N(Cc1ccccc1)c1ccccc1)c1ccncc1	-	-	-	43	-	40	RORg DNA counter=-
O=C(Nc1ccc(Oc2ncnc3cc(Cl)ccc23)nc1)c1cccs1	-	-	-	55	-	27
Cc1n[nH]c(C)c1S(=O)(=O)NCCc1c[nH]c2ccccc12	.	.	.	-	.	.
CNC(=S)N(Cc1ccc(OC)cc1)Cc1cc2cc(C)ccc2[nH]c1=O	-	-	-	40	-	25
CC(C)Oc1ccc(Oc2ccc(C#C[C@H](C)N3C(=O)c4ccccc4C3=O)cc2)cn1	.	.	.	-	.	.
CC1(c2nnnn2C2CCCCC2)CSCC(=O)N1CCc1ccc(O)cc1 (stereo unspecified)	.	.	.	-	.	.
COc1ccc(C(=O)/C(C#N)=N/Nc2ccccc2[N+](=O)[O-])cc1	-	-	-	-	-	.
C=CCOC(=O)C(CO)NC(=O)CCCC(=O)O (stereo unspecified)	.	.	.	-	.	.
Cc1nc(N2CCN(S(=O)(=O)c3ccccc3)CC2)c2cc(-c3ccccc3)sc2n1	-	-	-	44	-	28
O=C(CCc1nc2sc3c(c2c(=O)[nH]1)CCCC3)NCCc1ccc(Cl)cc1	-	.	-	21	-	-
CC1CN(C(=O)c2cc(S(=O)(=O)N3CCN(c4ccccc4)CC3)ccc2Cl)CC(C)O1 (stereo unspecified)	-	-	-	-	-	.
Cc1nnc2c(NCCC(C)C)nc3ccccc3n12	-	.	-	23.0	-	-
Cn1cncc1C#Cc1ccc2cc(C3(O)CCCCC3)oc(=O)c2c1	-	-	-	70	-	43	RORg DNA counter=-
Cc1ccc2c(c1)N(CCCC(=O)NCc1ccc(F)cc1)C(=O)CO2	.	.	.	-	.	.
C=CCn1c(C)c(/C=C/c2cc[n+](C)cc2)c2ccccc21	-	-	-	237.4	-	212.6	RORg DNA counter=-
CCOC(=O)c1c(NC(=O)c2c(Br)cnn2CC)sc(C)c1C	-	-	-	28	-	-
COC(=O)[C@H](C(C)C)N(Cc1cn(CC2CCCCC2)nn1)S(=O)(=O)c1ccc(F)cc1Br	.	.	.	-	.	.
CC(=O)Nc1ccc(-c2ccnc(-c3ccc(NC(C)=O)cc3)n2)cc1	-	-	-	20.1	-	-
CCCCc1ccc(NC(=O)COC(=O)c2ccc3ncsc3c2)cc1	-	.	-	17.1	-	-
COc1ccc2c(c1)CN1CN(C3CCCC3)S(=O)(=O)CC21 (stereo unspecified)	.	.	.	-	.	.
CC(C)(C)[C@H](NC(=O)c1cc(Cl)cc(Cl)c1)C(=O)N1CCC[C@H]1C(=O)N[C@H](C#N)CC(=O)O	.	.	.	-	.	.
CC(=O)Nc1ccc2ccc3cccc4ccc1c2c34	-	-	-	33	-	28
COc1ccc(CN(Cc2cc3cc(OC)c(OC)cc3[nH]c2=O)C(=O)NC2CCCCC2)cc1	-	-	-	50	-	78	RORg DNA counter=-
CCCCN(C)S(=O)(=O)c1ccc(C(=O)N=c2sc3cc(NC(C)=O)ccc3n2C)cc1	-	-	-	42	-	-
Cc1c(C#N)c(O)[nH]c(=O)c1N=Nc1ccc(S(N)(=O)=O)cc1	-	-	-	26	-	17
Cc1cccc(Cn2cc(CN3CC(N(C)CCOC(=O)c4cc(C)cc(C)c4)CS3(=O)=O)nn2)c1 (stereo unspecified)	.	.	.	-	.	.
